In ChEMBL document CHEMBL4354843, “Structure-Based Design of a Potent and Selective Covalent Inhibitor for SRC Kinase That Targets a P-Loop Cysteine” (J Med Chem, 2020) one finds Activity and IC50 data, which are given here for one molecule.

Assay [1] has as its target Serine/threonine-protein kinase LATS1 (Homo sapiens) (UniProt O95835). As to the kind of experiment: Binding affinity to wild-type human partial length LATS1 (Q678 to V1130 residues) expressed in bacterial expression system assessed as residual binding level at 1 uM by Kinomescan method relative to control.
Assay [2] has as its target Serine/threonine-protein kinase tousled-like 1 (Homo sapiens) (UniProt Q9UKI8). As to the kind of experiment: Binding affinity to wild-type human partial length TLK1 (K447 to A754 residues) expressed in bacterial expression system assessed as residual binding level at 1 uM by Kinomescan method relative to control.
Assay [3] has as its target Tyrosine-protein kinase HCK (Homo sapiens, UniProt P08631). As to the kind of experiment: Inhibition of HCK (unknown origin).
The target of assay [4] is Serine/threonine-protein kinase PAK 4 (Homo sapiens) (UniProt O96013). As to the kind of experiment: Binding affinity to wild-type human partial length PAK4 (Q144 to R438 residues) expressed in bacterial expression system assessed as residual binding level at 1 uM by Kinomescan method relative to control.
The target of assay [5] is Misshapen-like kinase 1 (Homo sapiens) (UniProt Q8N4C8). As to the kind of experiment: Binding affinity to wild-type human partial length MINK (M1 to K312 residues) expressed in mammalian expression system assessed as residual binding level at 1 uM by Kinomescan method relative to control. A digest of the protocol:
(§1)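 Active-site-directed competition binding panel of 468 kinases (KinomeScan), compound at 1 μM. The read-out is kinase remaining bound, given as a percentage of the DMSO control. […]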

The target in assay [6] is Activin receptor type-2A (Homo sapiens) (UniProt P27037). As to the kind of experiment: Binding affinity to wild-type human ACVR2A (V171 to T499 residues) expressed in bacterial expression system assessed as residual binding level at 1 uM by Kinomescan method relative to control. A digest of the protocol: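 Active-site-directed KinomeScan competition binding panel covering 468 kinases, compound tested at 1 μM. Each readout is the kinase signal remaining with compound, expressed as a percentage of the DMSO control. […]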

Assay [7] has as its target Membrane-associated tyrosine- and threonine-specific cdc2-inhibitory kinase (Homo sapiens) (UniProt Q99640). As to the kind of experiment: Binding affinity to wild-type human partial length PKMYT1 (A88 to G366 residues) expressed in bacterial expression system assessed as residual binding level at 1 uM by Kinomescan method relative to control.
Assay [8] has as its target Activin receptor type-1B (Homo sapiens) (UniProt P36896). As to the kind of experiment: Binding affinity to wild-type human ACVR1B (S187 to I505 residues) expressed in bacterial expression system assessed as residual binding level at 1 uM by Kinomescan method relative to control. A digest of the protocol: (§2)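 KinomeScan, an active site-directed competition binding panel of 468 kinases. The test compound was at 1 μM. The readout is remaining kinase binding as a percentage of the DMSO control. Scores above 35% were treated as weak binding and not listed.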

The target in assay [9] is Tyrosine-protein kinase receptor TYRO3 (Homo sapiens) (UniProt Q06418). As to the kind of experiment: Binding affinity to wild-type human partial length TYRO3 (S497 to T814 residues) expressed in bacterial expression system assessed as residual binding level at 1 uM by Kinomescan method relative to control.
In assay [10] the target is Phosphatidylinositol 4,5-bisphosphate 3-kinase catalytic subunit delta isoform (Homo sapiens) (UniProt O00329). As to the kind of experiment: Binding affinity to wild-type human partial length PIK3CD (R108 to Q1044 residues) expressed in mammalian expression system assessed as residual binding level at 1 uM by Kinomescan method relative to control.
In assay [11] the target is Dual specificity mitogen-activated protein kinase kinase 1 (Homo sapiens) (UniProt Q02750). As to the kind of experiment: Binding affinity to wild-type human full length MEK1 (M1 to V393 residues) expressed in mammalian expression system assessed as residual binding level at 1 uM by Kinomescan method relative to control. A digest of the protocol:
as §2

The target in assay [12] is Tyrosine-protein kinase Blk (Homo sapiens) (UniProt P51451). As to the kind of experiment: Binding affinity to wild-type human partial length BLK (G211 to L503 residues) expressed in bacterial expression system assessed as residual binding level at 1 uM by Kinomescan method relative to control. The method, boiled down: as §2
The target of assay [13] is Phosphatidylinositol 4-phosphate 3-kinase C2 domain-containing subunit beta (Homo sapiens) (UniProt O00750). As to the kind of experiment: Binding affinity to wild-type human partial length PIK3C2B (M1 to L1634 residues) expressed in mammalian expression system assessed as residual binding level at 1 uM by Kinomescan method relative to control.
Assay [14] deals with Phosphorylase b kinase gamma catalytic chain, skeletal muscle/heart isoform (Homo sapiens) (UniProt Q16816). As to the kind of experiment: Binding affinity to wild-type human full length PHKG1 (M1 to Y387 residues) expressed in bacterial expression system assessed as residual binding level at 1 uM by Kinomescan method relative to control. The method, boiled down: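 Active-site-directed competition binding panel (KinomeScan) covering 468 kinases. Test agent was screened at 1 μM. The read-out is the remaining kinase signal expressed relative to a DMSO control. Scores above 35%, taken as weak binding, were not reported.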

Assay [15] has as its target Fibroblast growth factor receptor 3 (Homo sapiens) (UniProt P22607). As to the kind of experiment: Binding affinity to wild-type human partial length FGFR3 (R442 to S771 residues) expressed in bacterial expression system assessed as residual binding level at 1 uM by Kinomescan method relative to control.
Assay [16] has as its target Receptor-type tyrosine-protein kinase FLT3 (Homo sapiens) (UniProt P36888). As to the kind of experiment: Binding affinity to wild-type human partial length autoinhibited FLT3 (H564 to Y969 residues) expressed in mammalian expression system assessed as residual binding level at 1 uM by Kinomescan method relative to control.
Assay [17] concerns the target Ephrin type-A receptor 8 (Homo sapiens) (UniProt P29322). As to the kind of experiment: Binding affinity to wild-type human partial length EPHA8 (Q608 to C920 residues) expressed in bacterial expression system assessed as residual binding level at 1 uM by Kinomescan method relative to control. The method, boiled down: as §1
Assay [18] has as its target Leucine-rich repeat serine/threonine-protein kinase 2 (Homo sapiens) (UniProt Q5S007). As to the kind of experiment: Binding affinity to wild-type human partial length LRRK2 (H970 to E2527 residues) expressed in mammalian expression system assessed as residual binding level at 1 uM by Kinomescan method relative to control.
The target in assay [19] is Serine/threonine-protein kinase SBK1 (Homo sapiens) (UniProt Q52WX2). As to the kind of experiment: Binding affinity to wild-type human partial length SBK1 (P23 to P348 residues) expressed in mammalian expression system assessed as residual binding level at 1 uM by Kinomescan method relative to control.
The target of assay [20] is Serine/threonine-protein kinase 32B (Homo sapiens) (UniProt Q9NY57). As to the kind of experiment: Binding affinity to wild-type human full length YANK2 (M1 to S414 residues) expressed in bacterial expression system assessed as residual binding level at 1 uM by Kinomescan method relative to control.
Serine/threonine-protein kinase 32B (Homo sapiens), sequence (Q9NY57 whole entry, the tested form may be a part): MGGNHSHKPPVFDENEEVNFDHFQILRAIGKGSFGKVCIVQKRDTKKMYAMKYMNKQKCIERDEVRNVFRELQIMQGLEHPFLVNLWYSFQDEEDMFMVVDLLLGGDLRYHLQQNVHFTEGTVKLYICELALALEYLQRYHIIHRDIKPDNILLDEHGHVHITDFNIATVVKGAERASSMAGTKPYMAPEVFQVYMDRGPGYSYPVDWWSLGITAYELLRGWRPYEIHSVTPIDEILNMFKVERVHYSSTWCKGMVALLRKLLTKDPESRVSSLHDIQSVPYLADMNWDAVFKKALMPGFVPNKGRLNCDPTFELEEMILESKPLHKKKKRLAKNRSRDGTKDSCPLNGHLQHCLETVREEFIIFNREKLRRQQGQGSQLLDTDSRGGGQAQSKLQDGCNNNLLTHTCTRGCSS
Assay [21] has as its target Ephrin type-A receptor 2 (Homo sapiens) (UniProt P29317). As to the kind of experiment: Binding affinity to wild-type human partial length EPHA2 (T593 to V891 residues) expressed in bacterial expression system assessed as residual binding level at 1 uM by Kinomescan method relative to control.
Assay [22] addresses Calcium/calmodulin-dependent protein kinase type II subunit gamma (Homo sapiens) (UniProt Q13555). As to the kind of experiment: Binding affinity to wild-type human partial length CAMK2G (R9 to A303 residues) expressed in bacterial expression system assessed as residual binding level at 1 uM by Kinomescan method relative to control.

Activin receptor type-1B (Homo sapiens), sequence (P36896 whole entry, the tested form may be a part): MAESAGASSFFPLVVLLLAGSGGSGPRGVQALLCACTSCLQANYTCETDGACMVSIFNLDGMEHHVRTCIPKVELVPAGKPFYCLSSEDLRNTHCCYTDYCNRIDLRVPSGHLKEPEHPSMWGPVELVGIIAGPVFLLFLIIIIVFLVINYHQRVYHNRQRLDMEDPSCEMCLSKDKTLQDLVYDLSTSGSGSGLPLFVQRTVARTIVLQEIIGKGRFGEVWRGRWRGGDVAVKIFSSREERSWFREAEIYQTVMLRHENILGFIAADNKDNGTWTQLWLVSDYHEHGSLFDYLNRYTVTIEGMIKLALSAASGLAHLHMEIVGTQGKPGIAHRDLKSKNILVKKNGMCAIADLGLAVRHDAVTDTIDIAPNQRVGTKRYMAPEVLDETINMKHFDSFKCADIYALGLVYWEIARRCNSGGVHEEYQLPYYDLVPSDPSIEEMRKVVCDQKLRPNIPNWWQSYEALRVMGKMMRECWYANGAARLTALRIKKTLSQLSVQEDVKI
Serine/threonine-protein kinase LATS1 (Homo sapiens), sequence (O95835 whole entry, the tested form may be a part): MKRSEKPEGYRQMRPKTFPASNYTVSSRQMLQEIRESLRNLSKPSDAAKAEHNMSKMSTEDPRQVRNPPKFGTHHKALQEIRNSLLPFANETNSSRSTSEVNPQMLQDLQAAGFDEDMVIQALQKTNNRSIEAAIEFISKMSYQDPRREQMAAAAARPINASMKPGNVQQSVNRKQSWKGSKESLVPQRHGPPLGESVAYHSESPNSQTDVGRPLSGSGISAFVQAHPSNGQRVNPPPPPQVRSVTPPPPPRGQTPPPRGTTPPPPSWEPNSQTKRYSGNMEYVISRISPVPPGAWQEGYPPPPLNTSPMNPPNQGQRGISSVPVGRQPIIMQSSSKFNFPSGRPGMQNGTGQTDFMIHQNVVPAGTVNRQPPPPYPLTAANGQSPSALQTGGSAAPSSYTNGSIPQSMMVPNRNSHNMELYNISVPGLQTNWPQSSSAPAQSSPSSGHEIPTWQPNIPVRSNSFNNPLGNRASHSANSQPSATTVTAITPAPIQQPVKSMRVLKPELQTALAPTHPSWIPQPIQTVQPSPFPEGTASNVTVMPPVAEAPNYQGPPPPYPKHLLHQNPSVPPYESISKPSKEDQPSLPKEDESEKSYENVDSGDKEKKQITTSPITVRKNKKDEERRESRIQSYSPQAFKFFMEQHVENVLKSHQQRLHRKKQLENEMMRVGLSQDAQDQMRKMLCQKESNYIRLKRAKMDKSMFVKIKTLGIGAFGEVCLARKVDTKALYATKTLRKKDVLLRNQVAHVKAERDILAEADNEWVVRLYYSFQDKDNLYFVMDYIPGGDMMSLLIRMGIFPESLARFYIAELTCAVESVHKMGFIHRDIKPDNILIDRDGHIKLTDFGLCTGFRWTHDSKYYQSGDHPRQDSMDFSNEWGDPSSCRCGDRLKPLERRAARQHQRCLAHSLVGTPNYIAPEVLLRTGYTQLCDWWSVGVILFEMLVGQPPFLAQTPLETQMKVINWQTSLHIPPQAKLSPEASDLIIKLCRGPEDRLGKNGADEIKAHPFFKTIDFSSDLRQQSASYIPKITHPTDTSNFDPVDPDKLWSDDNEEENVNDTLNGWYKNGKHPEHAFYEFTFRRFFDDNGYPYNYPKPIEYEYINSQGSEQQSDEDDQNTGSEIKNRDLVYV
Calcium/calmodulin-dependent protein kinase type II subunit gamma (Homo sapiens), sequence (Q13555 whole entry, the tested form may be a part): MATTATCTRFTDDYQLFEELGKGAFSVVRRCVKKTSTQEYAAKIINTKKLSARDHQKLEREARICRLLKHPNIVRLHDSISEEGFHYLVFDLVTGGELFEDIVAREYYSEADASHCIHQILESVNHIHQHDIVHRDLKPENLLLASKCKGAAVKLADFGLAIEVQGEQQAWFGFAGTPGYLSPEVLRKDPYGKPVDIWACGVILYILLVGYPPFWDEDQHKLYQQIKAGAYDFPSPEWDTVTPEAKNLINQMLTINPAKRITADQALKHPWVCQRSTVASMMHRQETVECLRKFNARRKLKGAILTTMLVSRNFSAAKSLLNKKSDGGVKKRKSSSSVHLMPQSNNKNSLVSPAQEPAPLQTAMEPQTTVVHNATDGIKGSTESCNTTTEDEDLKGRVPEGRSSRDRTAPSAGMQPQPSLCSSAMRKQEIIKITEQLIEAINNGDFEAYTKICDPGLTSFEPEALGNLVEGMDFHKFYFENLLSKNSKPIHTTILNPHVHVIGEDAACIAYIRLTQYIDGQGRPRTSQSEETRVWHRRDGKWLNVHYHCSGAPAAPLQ
Fibroblast growth factor receptor 3 (Homo sapiens), sequence (P22607 23-806 limits assumed): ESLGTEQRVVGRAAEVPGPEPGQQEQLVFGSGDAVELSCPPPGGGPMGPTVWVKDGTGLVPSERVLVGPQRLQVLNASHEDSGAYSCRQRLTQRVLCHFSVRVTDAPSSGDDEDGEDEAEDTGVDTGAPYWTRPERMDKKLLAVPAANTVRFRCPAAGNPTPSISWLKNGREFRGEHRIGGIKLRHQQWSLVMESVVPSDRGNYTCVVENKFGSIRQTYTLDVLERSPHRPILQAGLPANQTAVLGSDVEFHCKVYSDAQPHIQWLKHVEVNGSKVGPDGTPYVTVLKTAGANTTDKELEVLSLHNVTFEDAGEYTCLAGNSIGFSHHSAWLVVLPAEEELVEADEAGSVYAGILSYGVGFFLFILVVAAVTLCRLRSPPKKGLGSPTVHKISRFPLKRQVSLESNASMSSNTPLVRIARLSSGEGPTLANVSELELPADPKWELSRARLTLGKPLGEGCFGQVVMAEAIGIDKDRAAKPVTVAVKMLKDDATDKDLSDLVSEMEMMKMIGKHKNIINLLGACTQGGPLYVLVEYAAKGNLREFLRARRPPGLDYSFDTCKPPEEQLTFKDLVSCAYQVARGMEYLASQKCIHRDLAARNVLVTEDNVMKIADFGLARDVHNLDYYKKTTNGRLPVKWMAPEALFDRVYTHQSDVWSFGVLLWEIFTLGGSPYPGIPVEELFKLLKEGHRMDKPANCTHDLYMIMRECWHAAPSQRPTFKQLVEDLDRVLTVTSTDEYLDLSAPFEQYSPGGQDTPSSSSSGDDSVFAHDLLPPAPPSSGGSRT
Membrane-associated tyrosine- and threonine-specific cdc2-inhibitory kinase (Homo sapiens), sequence (Q99640 whole entry, the tested form may be a part): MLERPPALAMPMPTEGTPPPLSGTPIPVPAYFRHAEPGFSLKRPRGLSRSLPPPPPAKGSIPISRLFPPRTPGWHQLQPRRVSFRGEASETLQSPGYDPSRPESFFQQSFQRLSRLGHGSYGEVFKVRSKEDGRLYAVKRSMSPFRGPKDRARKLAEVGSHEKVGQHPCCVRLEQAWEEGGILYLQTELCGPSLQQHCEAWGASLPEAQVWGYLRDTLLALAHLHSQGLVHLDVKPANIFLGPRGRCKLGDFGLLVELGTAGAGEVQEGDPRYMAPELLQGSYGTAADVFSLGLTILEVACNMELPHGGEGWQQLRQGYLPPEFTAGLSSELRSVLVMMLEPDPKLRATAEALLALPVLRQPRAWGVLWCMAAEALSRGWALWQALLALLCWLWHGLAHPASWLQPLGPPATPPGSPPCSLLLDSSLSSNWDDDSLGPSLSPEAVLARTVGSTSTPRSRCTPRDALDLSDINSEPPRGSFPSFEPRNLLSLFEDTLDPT
Ephrin type-A receptor 8 (Homo sapiens), sequence (P29322 whole entry, the tested form may be a part): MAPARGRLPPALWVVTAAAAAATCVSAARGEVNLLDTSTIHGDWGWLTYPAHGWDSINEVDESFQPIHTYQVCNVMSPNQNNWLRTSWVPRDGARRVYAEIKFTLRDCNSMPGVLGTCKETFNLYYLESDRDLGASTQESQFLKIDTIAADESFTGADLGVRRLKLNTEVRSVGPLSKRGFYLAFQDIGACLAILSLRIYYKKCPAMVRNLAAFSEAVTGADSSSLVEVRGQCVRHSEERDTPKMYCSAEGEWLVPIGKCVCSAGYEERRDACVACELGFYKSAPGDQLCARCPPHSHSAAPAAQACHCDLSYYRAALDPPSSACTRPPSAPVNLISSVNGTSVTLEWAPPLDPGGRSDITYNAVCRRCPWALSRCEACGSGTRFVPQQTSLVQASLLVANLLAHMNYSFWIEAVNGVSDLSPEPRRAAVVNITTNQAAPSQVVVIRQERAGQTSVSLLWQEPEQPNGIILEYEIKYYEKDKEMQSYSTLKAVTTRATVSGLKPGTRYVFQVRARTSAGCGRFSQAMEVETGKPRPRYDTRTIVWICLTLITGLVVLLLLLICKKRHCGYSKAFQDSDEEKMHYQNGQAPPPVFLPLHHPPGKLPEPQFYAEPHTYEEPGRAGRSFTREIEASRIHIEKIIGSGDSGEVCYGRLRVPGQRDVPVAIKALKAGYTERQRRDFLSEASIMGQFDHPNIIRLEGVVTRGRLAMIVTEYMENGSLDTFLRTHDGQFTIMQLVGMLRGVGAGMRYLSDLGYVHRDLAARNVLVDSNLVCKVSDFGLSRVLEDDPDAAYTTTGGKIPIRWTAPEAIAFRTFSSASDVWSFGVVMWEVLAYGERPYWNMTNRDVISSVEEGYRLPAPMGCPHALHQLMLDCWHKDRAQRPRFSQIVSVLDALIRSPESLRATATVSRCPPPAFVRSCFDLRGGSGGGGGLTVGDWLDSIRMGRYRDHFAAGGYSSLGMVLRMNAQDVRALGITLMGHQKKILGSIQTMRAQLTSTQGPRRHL

For orientation: IC50 means the concentration needed to halve the response being measured. Read a low IC50 as higher potency. `C=CC(=O)Nc1ccccc1Nc1nc(Nc2ccc(N3CCN(C)CC3)cc2)ncc1C(=O)Nc1c(C)cccc1Cl`: the Activity in assay [1] stood at 100%; in assay [2] it was 100%; in assay [4], 100%; in assay [5] it was 81%; in assay [6] it was 100%; in [7] it was 100%. Besides, the Activity in [8] amounted to 93%; in assay [9], 89%; in [10] it was 100%; in assay [11] it was 93%; in [12], 0.15%; in assay [13], 100%. Also, the Activity in [14] stood at 100%; in [15], 100%; in assay [16], 100%; in assay [17], 1%; in [18], 100%; in assay [19] it was 100%. In addition, the Activity in assay [20], in [21] and in assay [22] was 100% throughout. In addition, the IC50 in assay [3] was 3 nM.
